The source of these data is ChEMBL document CHEMBL1833891, “New inhibitors of colony spreading in Bacillus subtilis and Bacillus anthracis” (Bioorg Med Chem Lett, 2011).

For assay [1], the system named is Bacillus subtilis. In words: Antibacterial activity against Bacillus subtilis NCIB 3610 DS1677 harboring marker-less hag mutant assessed as inhibition of surface colony-spreading at 15 ug/ml after overnight incubation at 32 degree C relative to control. The assay is classed as functional. The note with it: subsp. subtilis str. NCIB 3610 DS1677. A digest of the protocol: (§1)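 DS1677 inoculated at the centre of Tryptic soy broth soft agar (7 g L⁻¹) containing compound, incubated, then average colony diameter measured. % inhibition of spreading is relative to a DMSO control. Duplicate or triplicate, with the assay repeated if replicates differed by >10% in diameter. NPG isomers at 30 µg mL⁻¹, other compounds at 15 µg mL⁻¹.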

Assay [2] concerns Bacillus subtilis. Put plainly: Antibacterial activity against Bacillus subtilis NCIB 3610 DS1677 harboring marker-less hag mutant assessed as inhibition of surface colony-spreading at 75 ug/ml after 24 hrs relative to control. Particulars: subsp. subtilis str. NCIB 3610 DS1677. It is filed as functional. A digest of the protocol:
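Marker-less hag mutant DS1677 on MK agarose (semi-solid, complete defined nutrients) plates containing 75 µg mL⁻¹ compound in DMSO. Control plates contained 75 µg mL⁻¹ DMSO. Colony spreading compared with control.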

Another assay relates to Proteus mirabilis. In words: Antibacterial activity against Proteus mirabilis 7002 assessed as inhibition of swarming by plate swarm assay. The assay is classed as functional, organism-based. A digest of the protocol:
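Proteus plate swarm assay. Each compound at 75 µg mL⁻¹ in the plate, with swarming judged by visible effect.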

Assay [3] has as its system Bacillus subtilis. Put plainly: Antibacterial activity against Bacillus subtilis NCIB 3610 DS1677 harboring marker-less hag mutant assessed as inhibition of surface colony-spreading at 30 ug/ml after overnight incubation at 32 degree C relative to control. The assay is classed as functional. Particulars: subsp. subtilis str. NCIB 3610 DS1677. A digest of the protocol:
as §1

The subject of assay [4] is Bacillus anthracis. Put plainly: Antibacterial activity against Bacillus anthracis Sterne assessed as inhibition of surface colony-spreading after overnight incubation. The assay is classed as functional, organism-based.
Assay [5] concerns Bacillus subtilis. Put plainly: Antibacterial activity against Bacillus subtilis NCIB 3610 DS1677 harboring marker-less hag mutant assessed as inhibition of surface colony-spreading after 16 hrs relative to control. The assay is classed as functional. Particulars: subsp. subtilis str. NCIB 3610 DS1677, 16 h. A digest of the protocol:
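B. subtilis hag deletion strain DS1677: 3 µL of an overnight LB culture spotted on Tryptic soy broth agar (7 g L⁻¹), dried 3–4 h, with graded inhibitor levels. Plates in duplicate, grown 16 h at 32 °C. IC50 derived from measured colony diameters.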

The test system of assay [6] is Bacillus anthracis. Put plainly: Antibacterial activity against Bacillus anthracis Sterne assessed as inhibition of surface colony-spreading at 75 ug after overnight incubation. The assay is classed as functional, organism-based.
The test system of assay [7] is Bacillus subtilis. Put plainly: Antibacterial activity against erythromycin-lincomycin resistant Bacillus subtilis NCIB 3610 DS64 harboring hag deletion mutant assessed as inhibition of surface colony-spreading at 75 ug/ml after 24 hrs relative to control. The note with it: subsp. subtilis str. NCIB 3610 DS64. It is filed as functional. A digest of the protocol: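 hag mutant DS64 (MLS antibiotic marker) inoculated at the centre of MK agarose plates with or without 75 µg mL⁻¹ compound, grown 24 h at 37 °C. Surface film spreading scored against the untreated plate.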

Structures are written as SMILES. Calls of active or inactive are those of the source. The calls are words filed in the database; no cut-off is given here.

Usually inhibition stands for the share of the control response that was lost under treatment. The term IC50 denotes the concentration that inhibits the measured activity by half.

Take `COC[C@H](O)[C@H](O)c1ccc(S(C)(=O)=O)cc1`: the inhibition at 15 µg/mL with Bacillus subtilis [1] is 10.1%.

With `O=[N+]([O-])c1ccc([C@@H](O)[C@H](O)CO)cc1`, the inhibition result in the assay on Bacillus subtilis [2] was “inactive”. For the same compound, the inhibition result with Proteus mirabilis is “Active”. In addition, in the assay on Bacillus subtilis [3], the inhibition at 30 µg/mL was 16.1%. On to `CSc1ccc(C(O)C(O)CO)cc1` (mixture of isomers), for which the inhibition at 15 µg/mL in the assay with Bacillus subtilis [1] came out at 0%. For the compound `O=[N+]([O-])c1ccc([C@@H](O)[C@@H](O)CO)cc1`, the inhibition entry with Bacillus subtilis [2] and in the assay on Proteus mirabilis was “Active” each time. The IC50 in the assay with Bacillus anthracis [4] is > 150 µM; in the assay on Bacillus subtilis [5], 122 µM. Further, in the assay with Bacillus subtilis [3], the inhibition at 30 µg/mL was 24.8%. For `OCC(O)C(O)c1ccccc1` (mixture of isomers), the inhibition at 15 µg/mL with Bacillus subtilis [1] came out at 12.9%.

In the case of `COC[C@H](OC)[C@H](OC)c1ccc(S(C)(=O)=O)cc1`, the inhibition at 15 µg/mL in the assay with Bacillus subtilis [1] was 18.5%. On to `O=[N+]([O-])c1ccc([C@H](O)[C@H](O)CO)cc1`, for which the inhibition result in the assay on Bacillus subtilis [2] and in the assay with Proteus mirabilis was “inactive” each time. In the assay with Bacillus subtilis [3], the inhibition at 30 µg/mL was determined as 1.5%. For the compound `CO[C@H](c1ccc(S(C)(=O)=O)cc1)[C@@H](O)CO`, the inhibition at 15 µg/mL in the assay on Bacillus subtilis [1] was 0%.

As to `CS(=O)(=O)c1ccc([C@H](O)[C@@H](O)CO)cc1`, the inhibition at 15 µg/mL with Bacillus subtilis [1] worked out at 0%.

With `COC(=O)c1ccc(C(O)C(O)CO)cc1` (mixture of isomers), in the assay with Bacillus subtilis [1], the inhibition at 15 µg/mL was 0%. For the compound `CS(=O)(=O)c1ccc([C@H](O)[C@H](O)CO)cc1`, the inhibition at 15 µg/mL in the assay with Bacillus subtilis [1] amounted to 1.6%. As for `CS(=O)(=O)c1ccc([C@@H](O)[C@@H](O)CO)cc1`, the inhibition result in the assay on Bacillus anthracis [6] is “Active”. Besides, the IC50 in the assay with Bacillus anthracis [4] is 12 µM. Also, the inhibition at 15 µg/mL with Bacillus subtilis [1] is 95.3%.

In the case of `OCC(O)C(O)c1ccc(O)cc1` (mixture of isomers), in the assay on Bacillus subtilis [1], the inhibition at 15 µg/mL is 12.9%.

In the case of `C=C[C@H](O)c1ccc(S(C)(=O)=O)cc1`, the inhibition at 15 µg/mL in the assay with Bacillus subtilis [1] was 21.3%.

Consider `CS(=O)(=O)c1ccc([C@@H](O)[C@H](O)CO)cc1`, for which the inhibition result in the assay with Bacillus anthracis [6] was “Active”. In addition, the inhibition at 15 µg/mL with Bacillus subtilis [1] was determined as 69.1%. `CS(=O)(=O)Oc1ccc(C(O)C(O)CO)cc1` (mixture of isomers): in the assay on Bacillus subtilis [1], the inhibition at 15 µg/mL was determined as 11.5%. For `CS(=O)(=O)c1ccccc1[C@@H](O)[C@@H](O)CO`, the inhibition at 15 µg/mL in the assay on Bacillus subtilis [1] amounted to 0%.

In the case of `COC[C@H](O)[C@H](OC)c1ccc(S(C)(=O)=O)cc1`, the inhibition at 15 µg/mL in the assay on Bacillus subtilis [1] amounted to 0%. Consider `O=[N+]([O-])c1ccc(C(O)C(O)CO)cc1` (stereo not given), for which the inhibition entry in the assay with Bacillus subtilis [7] was “Active”.

As for `CS(=O)(=O)c1cccc(C(O)C(O)CO)c1` (mixture of isomers), the inhibition at 15 µg/mL with Bacillus subtilis [1] is 10.5%. Regarding `O=[N+]([O-])c1ccc([C@H](O)[C@@H](O)CO)cc1`, the inhibition result in the assay on Bacillus subtilis [2] and with Proteus mirabilis was “inactive” throughout. For the same compound, in the assay on Bacillus subtilis [3], the inhibition at 30 µg/mL was 0%. On to `NS(=O)(=O)c1ccc(C(O)C(O)CO)cc1` (mixture of isomers), for which, in the assay with Bacillus subtilis [1], the inhibition at 15 µg/mL was found to be 4.5%.
